Experimental data: ChEMBL document CHEMBL1152540, “Antioxidant efficacy of iridoid and phenylethanoid glycosides from the medicinal plant Teucrium chamaedris in cell-free systems” (Bioorg Med Chem, 2009)
pIC50: −log10 of the molar value.

Tests used:
[1] = Antioxidant activity assessed as trolox equivalent of lipid peroxidation inhibition after 60 mins by TBARS assay; assay type: functional
[2] = Antioxidant activity assessed as inhibition of lipid peroxidation after 60 mins by TBARS assay; assay type: functional
Procedure, shortened: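 Olive oil (10.0 µg) was emulsified with Tween-40 in 0.2 M Tris-HCl, pH 7.4. The emulsion was UV-irradiated at 254 nm for 60 min, then stirred 24 h at room temperature. Thiobarbituric acid-reactive species were developed in a boiling water bath for 90 min and centrifuged, and the supernatant was read at 532 nm. Inhibition was given as % versus a blank without compound.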

[3] = Antioxidant activity assessed as inhibition of H2O2-induced bovine serum albumin oxidation after 10 mins by spectrophotometry; assay type: functional; conditions: in the assay text read “after 1 hr” for “after 10 mins”
Procedure, shortened: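 BSA (10 mg/mL) was incubated 1 h at 37 °C in 20 mM phosphate, pH 7.4, with FeCl3 400 µM, H2O2 3 mM, ascorbate 400 µM and metabolite at 5, 10 or 20 µM. Carbonyls were derivatized with DNPH (20 mM in 2 N HCl) and TCA 20%, then centrifuged. The pellet was washed with EtOH/EtOAc, dissolved in 6 M guanidine-HCl, pH 6.5, and read at 370 nm. Runs were in triplicate, as % versus blank.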

[4] = Antioxidant activity assessed as trolox equivalent of inhibition of H2O2-induced bovine serum albumin oxidation after 1 hr by spectrophotometry
[5] = Antioxidant activity assessed as trolox equivalent of inhibition of Fe3+ ion-induced 2-deoxyribose oxidation after 24 hrs by TBA method; assay type: functional
[6] = Antioxidant activity assessed as inhibition of Fe3+ ion-induced 2-deoxyribose oxidation after 24 hrs by TBA method; assay type: functional
Procedure, shortened: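 EDTA, FeCl3 and H2O2 (1.0 mM each) were preincubated for 1 h at 37 °C. 2-Deoxyribose (28 mM) and ascorbic acid (1.0 mM) were then added. Compounds at 5, 10 or 20 µM (150 µL per 1350 µL mixture) were incubated 24 h at 37 °C. Degradation was measured with TBA 0.5%/TCA 2.5% at 90 °C for 3 h, read at 532 nm, in triplicate.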

[7] = tested on: Radical scavenging activity; assay: Antioxidant activity assessed as DPPH radical scavenging activity after 30 mins by spectrophotometry; assay type: functional
[8] = tested on: Radical scavenging activity; assay: Antioxidant activity assessed as trolox equivalent of DPPH radical scavenging activity after 30 mins by spectrophotometry; assay type: functional
[9] = Antioxidant activity assessed as inhibition of H2O2-induced bovine serum albumin oxidation after 1 hr by spectrophotometry
[10] = Antioxidant activity assessed as hydroxyl radical scavenging activity at 20 uM; assay type: functional

Row | Structure (SMILES) | pIC50 [2] | pIC50 [3] | pIC50 [6] | pIC50 [7] | pIC50 [9] | Activity [1] | Activity [4] | Activity [5] | Activity [7] | Activity [8] | Activity [10]
1 | CC(=O)O[C@]1(C)C[C@H](O)[C@@]2(O)C=CO[C@H](O[C@@H]3O[C@H](CO)[C@@H](O)[C@H](O)[C@H]3O)[C@H]21 | 4.34 | 4.63 | 4.29 | < 3.52 | – | 0.7 | 2.9 | 0.3 | Dose-dependent effect | – | –
2 | COc1ccc(/C=C/C(=O)OC[C@H]2O[C@@H](O[C@H]3OC=C[C@@]4(O)[C@@H]3[C@](C)(O)C[C@@H]4O)[C@H](O[C@@H]3O[C@H](CO)[C@@H](O)[C@H](O)[C@H]3O)[C@@H](O)[C@@H]2O)cc1 | 4.41 | 4.89 | 4.89 | < 3.52 | – | 0.8 | 5.4 | 1.4 | Dose-dependent effect | – | –
3 | COc1ccc(/C=C/C(=O)OC[C@H]2O[C@@H](O[C@H]3OC=C[C@@]4(O)[C@@H]3[C@](C)(O)C[C@@H]4O)[C@H](O)[C@@H](O)[C@@H]2O)cc1 | 4.17 | – | 4.88 | < 3.52 | 4.98 | 0.5 | 6.6 | 1.4 | Dose-dependent effect | – | –
4 | COc1ccc(/C=C/C(=O)OC[C@H]2O[C@@H](O[C@H]3OC=C[C@@]4(O)[C@@H]3[C@](C)(O)C[C@@H]4O)[C@H](O)[C@@H](O)[C@@H]2O)cc1OC | 4.48 | – | 4.58 | < 3.52 | 4.97 | 1 | 6.5 | 0.7 | Dose-dependent effect | – | –
5 | CC(=O)O[C@]1(C)C[C@H](O)[C@H]2C=CO[C@H](O[C@@H]3O[C@H](CO)[C@@H](O)[C@H](O)[C@H]3O)[C@H]21 | 4.35 | 4.41 | 4.28 | < 3.52 | – | 0.7 | 1.8 | 0.3 | Dose-dependent effect | – | –
6 | COc1ccc(/C=C/C(=O)OC[C@H]2O[C@@H](O[C@H]3OC=C[C@H]4[C@@H]3[C@](C)(O)C[C@@H]4O)[C@H](O)[C@@H](O)[C@@H]2O)cc1OC | – | – | – | < 3.52 | – | – | – | – | – | – | –

Stronger by pIC50 [7], values ahead:

Row | pIC50 [2] | pIC50 [3] | pIC50 [6] | pIC50 [7] | pIC50 [9] | Structure (SMILES) | Activity [1] | Activity [4] | Activity [5] | Activity [7] | Activity [8] | Activity [10]
7 | 4.68 | 4.48 | 4.49 | 4.85 | – | COc1cc(/C=C/C(=O)O[C@H]2[C@H](O[C@@H]3O[C@@H](C)[C@H](O)[C@@H](O)[C@H]3O[C@@H]3OC[C@H](O)[C@@H](O)[C@H]3O)[C@@H](O)[C@H](OCCc3ccc(O)c(O)c3)O[C@@H]2CO)ccc1O | 1.5 | 2.1 | 0.6 | Dose-dependent effect | 1.5 | –
8 | 4.58 | 4.42 | 4.47 | 4.42 | – | C[C@@H]1O[C@@H](O[C@@H]2[C@@H](O)[C@H](OCCc3ccc(O)c(O)c3)O[C@H](COC(=O)/C=C/c3ccc(O)c(O)c3)[C@H]2O)[C@H](O[C@@H]2OC[C@H](O)[C@@H](O)[C@H]2O)[C@H](O)[C@H]1O | 1.2 | 1.8 | 0.7 | Dose-dependent effect | 0.5 | –
9 | 4.50 | 4.16 | 4.74 | 4.68 | – | Cc1c(C)c2c(c(C)c1O)CCC(C)(C(=O)O)O2 (stereo unspecified) [TROLOX] | – | – | – | – | – | –
10 | 4.33 | 4.74 | 4.43 | 4.96 | – | COc1cc(/C=C/C(=O)OC[C@H]2O[C@@H](OCCc3ccc(O)c(O)c3)[C@H](O)[C@@H](O[C@@H]3O[C@@H](C)[C@H](O)[C@@H](O)[C@H]3O[C@@H]3OC[C@H](O)[C@@H](O)[C@H]3O)[C@@H]2O)ccc1O | 0.7 | 3.8 | 0.5 | Dose-dependent effect | 1.9 | –
11 | 5.01 | 4.24 | 4.58 | 4.82 | – | C[C@@H]1O[C@@H](O[C@@H]2[C@@H](O)[C@H](OCCc3ccc(O)c(O)c3)O[C@H](CO)[C@H]2OC(=O)/C=C/c2ccc(O)c(O)c2)[C@H](O)[C@H](O)[C@H]1O [ACETOSIDE] | 3.3 | 1.2 | 0.5 | Dose-dependent effect | 1.3 | –
12 | 4.79 | 4.35 | 4.46 | 4.78 | – | C[C@@H]1O[C@@H](O[C@@H]2[C@@H](O)[C@H](OCCc3ccc(O)c(O)c3)O[C@H](CO)[C@H]2OC(=O)/C=C/c2ccc(O)c(O)c2)[C@H](O[C@@H]2OC[C@H](O)[C@@H](O)[C@H]2O)[C@H](O)[C@H]1O | 2 | 1.5 | 0.5 | Dose-dependent effect | 1.4 | 54.7%
